Laboratory results taken from ChEMBL document CHEMBL3351247 (J Med Chem, 2014).
Active and inactive are the calls of the source. The calls are words filed in the database; no cut-off is given here.

Assays:
[1] = biological target: Kappa-type opioid receptor (Homo sapiens, UniProt P41145); assay: Agonist activity at human KOR expressed in CHO cells assessed as inhibition of forskolin-induced cAMP accumulation after 30 mins by luminescence assay; format: functional, cell-based
In short: (§1)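 CHO cells stably expressing KOR or MOR, plated at 10 000 cells/well and incubated overnight at 37 °C. Compounds given as 10-point serial dilutions (1% DMSO final) with 20 μM forskolin final in HBSS/10 mM HEPES. Incubation 30 min at 37 °C, then detection reagents overnight at room temperature. HitHunter cAMP luminescence read-out; data normalized to vehicle and forskolin-only controls, nonlinear regression.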

Mu-type opioid receptor = Mu-type opioid receptor (Homo sapiens, UniProt P35372); assay: Agonist activity at human MOR expressed in CHO cells assessed as inhibition of forskolin-induced cAMP accumulation after 30 mins by luminescence assay; format: functional, cell-based; in short: as §1
Chain of Mu-type opioid receptor (P35372 whole entry): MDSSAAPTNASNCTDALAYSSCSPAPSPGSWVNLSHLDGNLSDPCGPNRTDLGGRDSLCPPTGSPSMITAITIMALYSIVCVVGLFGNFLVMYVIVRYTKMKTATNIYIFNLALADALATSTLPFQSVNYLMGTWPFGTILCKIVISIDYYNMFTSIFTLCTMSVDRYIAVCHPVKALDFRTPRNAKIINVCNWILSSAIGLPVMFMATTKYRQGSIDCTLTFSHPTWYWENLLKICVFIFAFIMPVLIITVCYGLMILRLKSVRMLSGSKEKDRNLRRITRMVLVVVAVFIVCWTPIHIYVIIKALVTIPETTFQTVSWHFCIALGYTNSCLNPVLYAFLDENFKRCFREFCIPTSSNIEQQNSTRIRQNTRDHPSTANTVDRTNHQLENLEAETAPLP

Rattus norvegicus [2] = assay: Inhibition of cocaine-prime-induced reinstatement in Sprague-Dawley rat at 0.1 to 0.3 mg/kg, ip administered 10 mins prior to cocaine challenge relative to vehicle-treated control; format: functional, organism-based
In short: (§2)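 Male Sprague-Dawley rats (300–350 g) self-administered IV cocaine (0.5 mg/kg/infusion, jugular cannula) in daily 2 h sessions on FR5 until stable (<20% variation over 3 days). Extinction with saline-heparin and no light cue until responses fell below 20% of baseline. Agonist given ip in DMSO:Tween 80:water 2:1:7 10 min before a cocaine prime (20 mg/kg). Active lever presses recorded.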

Rattus norvegicus [3] = assay: Toxicity in Sprague-Dawley rat assessed as inactive lever pressing during self administration period at 1 mg/kg, ip; format: organism-based; design: dose 1 mg/kg, route intraperitoneal; details: in vivo
In short: (§3)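 Male Sprague-Dawley rats (300–350 g) trained to IV cocaine self-administration (0.5 mg/kg/infusion) on FR5 in 2 h daily sessions, then extinction with saline-heparin and cocaine-prime (20 mg/kg) reinstatement. Agonist given ip in DMSO:Tween 80:water 2:1:7 10 min before prime.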

Rattus norvegicus [4] = assay: Toxicity in Sprague-Dawley rat assessed as inactive lever pressing during self administration period at 0.3 mg/kg, ip; format: organism-based; design: dose 0.3 mg/kg, route intraperitoneal; details: in vivo; in short: as §3
Rattus norvegicus [5] = assay: Toxicity in Sprague-Dawley rat assessed as inactive lever pressing during extinction period at 1 mg/kg, ip; format: organism-based; design: dose 1 mg/kg, route intraperitoneal; details: in vivo; in short: as §3
Rattus norvegicus [6] = assay: Toxicity in Sprague-Dawley rat assessed as inactive lever pressing during extinction period at 0.3 mg/kg, ip; format: organism-based; design: dose 0.3 mg/kg, route intraperitoneal; details: in vivo; in short: as §3
Rattus norvegicus [7] = assay: Toxicity in Sprague-Dawley rat assessed as inactive lever pressing during reinstatement period at 1 mg/kg, ip; format: organism-based; design: dose 1 mg/kg, route intraperitoneal; details: in vivo; in short: as §3
Rattus norvegicus [8] = assay: Toxicity in Sprague-Dawley rat assessed as inactive lever pressing during reinstatement period at 0.3 mg/kg, ip; format: organism-based; design: dose 0.3 mg/kg, route intraperitoneal; details: in vivo; in short: as §3
Rattus norvegicus [9] = assay: Inhibition of cocaine-prime-induced reinstatement in Sprague-Dawley rat at 1 mg/kg, ip administered 10 mins prior to cocaine challenge relative to vehicle-treated control; format: functional, organism-based; design: dose 1 mg/kg; in short: as §2
Rattus norvegicus [10] = assay: Inhibition of cocaine-prime-induced reinstatement in Sprague-Dawley rat at 0.3 to 1 mg/kg, ip administered 10 mins prior to cocaine challenge relative to vehicle-treated control; format: functional, organism-based; in short: as §2

Chain of Kappa-type opioid receptor (P41145 whole entry): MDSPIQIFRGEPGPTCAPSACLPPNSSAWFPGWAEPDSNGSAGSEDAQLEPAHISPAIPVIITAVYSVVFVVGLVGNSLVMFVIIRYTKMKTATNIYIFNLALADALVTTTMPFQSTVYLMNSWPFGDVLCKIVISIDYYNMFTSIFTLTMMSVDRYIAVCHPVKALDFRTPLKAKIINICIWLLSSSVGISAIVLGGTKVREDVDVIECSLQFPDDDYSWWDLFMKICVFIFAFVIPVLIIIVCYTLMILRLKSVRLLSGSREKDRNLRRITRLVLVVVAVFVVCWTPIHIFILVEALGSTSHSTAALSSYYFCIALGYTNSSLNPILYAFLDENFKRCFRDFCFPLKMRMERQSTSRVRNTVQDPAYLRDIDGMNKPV

Molecule `C#Cc1occc1[C@@H]1C[C@]2(C)[C@H]3C(=O)[C@@H](OC(C)=O)C[C@@H](C(=O)OC)[C@]3(C)CC[C@H]2C(=O)O1` has an EC50 [1] of 0.019 nM, an Emax [1] of 100% and an EC50 (Mu-type opioid receptor) of at least 10 µM. For the same molecule, the inhibition (Rattus norvegicus [2]) was “Active”, the Activity (Rattus norvegicus [3]) was “Non-toxic” and the Activity (Rattus norvegicus [4]) was “Non-toxic”. For the same molecule, the Activity (Rattus norvegicus [5]) was “Non-toxic”, the Activity (Rattus norvegicus [6]) was “Non-toxic” and the Activity (Rattus norvegicus [7]) was “Non-toxic”. The Activity (Rattus norvegicus [8]) was “Non-toxic”.
In the case of `COC(=O)[C@@H]1C[C@H](OC(C)=O)C(=O)[C@H]2[C@@]1(C)CC[C@H]1C(=O)O[C@H](c3ccoc3C)C[C@]21C`, the EC50 [1] is reported as 0.41 nM, the Emax [1] is reported as 100% and the EC50 (Mu-type opioid receptor) is reported as at least 10 µM. For the same molecule, the inhibition (Rattus norvegicus [9]) was “inactive”, the Activity (Rattus norvegicus [3]) was “Non-toxic” and the Activity (Rattus norvegicus [4]) was “Non-toxic”. For the same molecule, the Activity (Rattus norvegicus [5]) was “Non-toxic”, the Activity (Rattus norvegicus [6]) was “Non-toxic” and the Activity (Rattus norvegicus [7]) was “Non-toxic”. For the same molecule, the Activity (Rattus norvegicus [8]) was “Non-toxic”.
With `COC(=O)[C@@H]1C[C@H](OC(C)=O)C(=O)[C@H]2[C@@]1(C)CC[C@H]1C(=O)O[C@H](c3ccoc3Br)C[C@]21C` the EC50 (Mu-type opioid receptor) was at least 10 µM, the inhibition (Rattus norvegicus [10]) was “Active” and the Activity (Rattus norvegicus [3]) was “Non-toxic”. For the same molecule, the Activity (Rattus norvegicus [4]) was “Non-toxic”, the Activity (Rattus norvegicus [5]) was “Non-toxic” and the Activity (Rattus norvegicus [6]) was “Non-toxic”. The Activity (Rattus norvegicus [7]) was “Non-toxic” and the Activity (Rattus norvegicus [8]) was “Non-toxic”.
